Among the data in PubChem BioAssay are viability, differential viability (reversal) and inhibition values, retold here.

Calls of active or inactive are those of the source.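 The calls were made as follows, unless noted: active = viability at or below 10% of carrier control in both of two separate runs; inconclusive = viability at or below 10% in only one of the two runs; inactive = the rest.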

Test [1] is described as follows: SK-BR-3 cell growth inhibitors, pilot screen, 24 h, human (AID 572).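 Also: compound exposure lasted between 18 and 24 h rather than exactly 24 h; 100% = carrier-treated control wells.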 As to conditions: SK-BR-3 viability, CellTiter-Glo luminescence, at 10 µM, stronger effect = lower value.
A short description of test [2]: HUVEC growth inhibition – cell-based, human, primary screen (AID 575;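 active = viability at or below 30% in both replicate assays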;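 also: 100% = median of untreated cell wells with 0.1% DMSO on each plate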). The following applies: HUVEC proliferation, CellTiter-Glo luminescence, 72 h; at 10 µM; stronger effect = lower value. The procedure, abridged: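 system = HUVEC primary cells | amount = 1250 cells/well | buffer or medium = supplemented EBM, 2% fetal bovine serum | dosing = single-point 10 µM, DMSO 0.1% final | times = 72 h compound incubation | detection = CTG luminescence | read-out = % viability relative to median vehicle-well signal on each plate | control set = vehicle and MePR control wells | format = collagen-coated 384-well format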
Background: ATP-based viability assays read luminescence as a measure of living cells.

Test [3] is described as follows: growth inhibitors of H69AR lung tumor, primary screen, human, duplicate replicates (AID 580;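 active = viability at or under a set limit in both replicates, limit being median viability minus 3 SD, cut at about 48% in these data, passing the limit was not always enough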;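 also: 100% = mean luminescence of untreated wells and 0% = no signal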). The following applies: H69AR lung tumor cells viability, ATP luminescence, 72 h; at 10 µM; stronger effect = lower value.
Test [4] is described as follows: reversal of MRP1-mediated doxorubicin resistance, pilot screen, H69AR cells, doxorubicin co-treatment (AID 601;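 active = viability loss from added drug above about 55%, and viability with drug at most 40%, in both replicates, limit read from the data, passing the limit was not always enough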). The following applies: CellTiter-Glo, 72 h, at 10 µM; for differential viability (reversal): stronger effect = higher value.
The nature of test [5]: 384-well plate pilot, post-Golgi transport modulator project, inhibition of yeast transport mutant growth (AID 636; in the data active = inhibition above about 31%). As to conditions: absorbance 615 nm, about 18 h, stronger effect = higher value.
The nature of test [6]: growth suppression of yeast trafficking mutant, preliminary HTS, modulators of trafficking downstream of Golgi apparatus project, 1536-format plate, OD 615 nm (AID 637; in the data active = inhibition above about 30%). As to conditions: yeast transport mutant growth, absorbance 615 nm, 18 h; stronger effect = higher value.
[7] abbreviates: H69AR cells + 2 uM doxorubicin, measured here: viability with 2 uM doxorubicin, stronger effect = lower value.
Setting [8] is: H69AR cells, compound alone cytotoxicity.

By viability is commonly meant a read-out of living cells in per cent, often relative to untreated cells. A word on the inhibition: it is the relative decrease from the control value, in per cent.

On to `CC(C)OC(=O)c1ccc(NC(=O)C2C3CC4OC(=O)C2C4C3)cc1` (configuration not stated), for which the viability was 104% (inactive) in test [1]; 91.8% (inactive) in test [2]; 95.6% (inactive) in test [3]; 88.5% in test [4] (setting [7]); 95.6% in test [4] (setting [8]). Besides, the differential viability (reversal) in test [4] (H69AR cells + 2 uM doxorubicin) was 7.04% (inactive). In addition, the results for the inhibition in test [5] and in test [6] were -1.49% (inactive) and -4.91% (inactive), respectively.

Turning to `CCCN(CC1CC1)C(=O)Nc1ccccc1C`, the viability in test [1] was 94% (inactive); in test [2], 101% (inactive); in test [3], 104% (inactive); in test [4] (setting [7]) it was 92.2%; in test [4] (setting [8]), 104%. The differential viability (reversal) in test [4] (H69AR cells + 2 uM doxorubicin) is 12.2% (inactive). For the same molecule, the inhibition in test [5] was -1.04% (inactive); in test [6], -12.9% (inactive).

`O=C(O)CCn1[nH]c(=O)ccc1=O`: the viability in test [1] was 87% (inactive); in test [2] it was 102% (inactive); in test [3] it was 97.3% (inactive); in test [4] (setting [7]) it was 93.4%; in test [4] (setting [8]), 97.3%. The differential viability (reversal) in test [4] (H69AR cells + 2 uM doxorubicin) was 3.97% (inactive). Moreover, the inhibition in test [5] is -2.05% (inactive); in test [6], 1.77% (inactive).

As to `COc1ccc(S(=O)(=O)Nc2ccccc2SC)cc1C`, the viability in test [1] was 94% (inactive); in test [2], 87.8% (inactive); in test [3], 87% (inactive); in test [4] (setting [7]), 95.5%; in test [4] (setting [8]), 87%. Moreover, the differential viability (reversal) in test [4] (H69AR cells + 2 uM doxorubicin) is -8.52% (inactive). The results for the inhibition in test [5] and in test [6] were -6.99% (inactive) and 0% (inactive), respectively.

Regarding `CC(=O)OCC(=O)[C@@]1(OC(C)=O)[C@@H](C)C[C@H]2[C@@H]3C[C@H](F)C4=CC(=O)C=C[C@]4(C)[C@@]3(F)[C@@H](O)C[C@@]21C`, the viability in test [1] was 119% (inactive); in test [2], 102% (inactive); in test [3] it was 94.5% (inactive); in test [4] (setting [7]) it was 89.5%; in test [4] (setting [8]), 94.5%. Further, in test [4] (H69AR cells + 2 uM doxorubicin), the differential viability (reversal) was 5.08% (inactive). Also, the inhibition is -1.69% (inactive) in test [5] and 7.33% (inactive) in test [6].

For `Cc1cc(C(C)(C)C)cc(C)c1CC1=NCCN1`, the viability in test [1] is 120% (inactive); in test [2] it was 86.3% (inactive); in test [3], 89.9% (inactive); in test [4] (setting [7]) it was 82.3%; in test [4] (setting [8]), 89.9%. Moreover, in test [4] (H69AR cells + 2 uM doxorubicin), the differential viability (reversal) was 7.59% (inactive). Also, the figures for the inhibition in test [5] and in test [6] were -2.73% (inactive) and -4.5% (inactive), respectively.

For `CCc1nnc(NC(=O)CSc2nnc(-c3ccccc3OC)n2-c2ccccc2)s1`, the viability in test [1] was 77% (inactive); in test [2] it was 108% (inactive); in test [3], 85.2% (inactive); in test [4] (setting [7]), 87%; in test [4] (setting [8]) it was 85.2%. Also, the differential viability (reversal) in test [4] (H69AR cells + 2 uM doxorubicin) is -1.85% (inactive). Further, the inhibition in test [5] is -1.73% (inactive); in test [6] it was -1.45% (inactive).

Turning to `O=C(Nc1ccc(Br)c2cccnc12)c1ccc(Cn2cc(Cl)cn2)o1`, the viability in test [1] is 156% (inactive); in test [2] it was 43% (inactive); in test [3], 87.4% (inactive); in test [4] (setting [7]), 78.2%; in test [4] (setting [8]) it was 87.4%. In addition, the differential viability (reversal) in test [4] (H69AR cells + 2 uM doxorubicin) is 9.23% (inactive). The inhibition in test [5] was -1.56% (inactive); in test [6] it was -3.44% (inactive).

As to `N#Cc1cc2ccccc2nc1SCC(=O)Nc1ccccc1N1CCOCC1`, the viability in test [1] is 93% (inactive); in test [2], 64.4% (inactive); in test [3], 82.2% (inactive); in test [4] (setting [7]) it was 93%; in test [4] (setting [8]), 82.2%. Besides, the differential viability (reversal) in test [4] (H69AR cells + 2 uM doxorubicin) was -10.8% (inactive). The inhibition in test [5] was -3.25% (inactive); in test [6] it was 0.33% (inactive).

Turning to `CCc1cccc2c3c([nH]c12)C(CC)(CC(=O)O)OCC3` (configuration not stated), the viability was 113% (inactive) in test [1]; 72% (inactive) in test [2]; 100% (inactive) in test [3]; 99.1% in test [4] (setting [7]); 100% in test [4] (setting [8]). Further, in test [4] (H69AR cells + 2 uM doxorubicin), the differential viability (reversal) was 1.21% (inactive). Moreover, the inhibition is 1.56% (inactive) in test [5] and 0.67% (inactive) in test [6].

`CC(C)CN(CC(C)C)c1nc(N)c(C#N)c(CC#N)c1C#N`: the viability in test [1] is 106% (inactive); in test [2], 114% (inactive); in test [3] it was 86.7% (inactive); in test [4] (setting [7]) it was 73.1%; in test [4] (setting [8]), 86.7%. Further, in test [4] (H69AR cells + 2 uM doxorubicin), the differential viability (reversal) was 13.6% (inactive). In addition, the inhibition was -5.6% (inactive) in test [5] and -1.27% (inactive) in test [6].

Take `Cc1csc(NC(=O)Nc2cccc(Cl)c2)n1`: the viability in test [1] is 102% (inactive); in test [2], 75% (inactive); in test [3], 98.6% (inactive); in test [4] (setting [7]), 90%; in test [4] (setting [8]), 98.6%. Moreover, the differential viability (reversal) in test [4] (H69AR cells + 2 uM doxorubicin) was 8.58% (inactive). Also, the inhibition in test [5] is -3.73% (inactive); in test [6], -1.09% (inactive).

With `O=C(NC1CC1)c1ccc(S(=O)(=O)NCC2CCCCC2)cc1`, the viability was 112% (inactive) in test [1]; 79.4% (inactive) in test [2]; 102% (inactive) in test [3]; 97% in test [4] (setting [7]); 102% in test [4] (setting [8]). In test [4] (H69AR cells + 2 uM doxorubicin), the differential viability (reversal) was 5.06% (inactive). In addition, the inhibition is -6.85% (inactive) in test [5] and -0.32% (inactive) in test [6].

Consider `Cc1nc(NC(=O)C23CCC(C)(C(=O)O2)C3(C)C)sc1C` (configuration not stated), for which the viability in test [1] is 133% (inactive); in test [2], 107% (inactive); in test [3] it was 99.2% (inactive); in test [4] (setting [7]), 85.4%; in test [4] (setting [8]), 99.2%. In addition, the differential viability (reversal) in test [4] (H69AR cells + 2 uM doxorubicin) was 13.9% (inactive). Moreover, the inhibition in test [5] is -2.99% (inactive); in test [6], 0.16% (inactive).

In the case of `C=CCSc1nnc(-c2ccc(Cl)cc2Cl)o1`, the viability in test [1] is 96% (inactive); in test [2], 107% (inactive); in test [3], 87.9% (inactive); in test [4] (setting [7]), 67.9%; in test [4] (setting [8]), 87.9%. For the same molecule, in test [4] (H69AR cells + 2 uM doxorubicin), the differential viability (reversal) was 19.9% (inactive). Moreover, the inhibition was -5.47% (inactive) in test [5] and 0.73% (inactive) in test [6].

Consider `Cc1csc(SCCn2c(N3CCCC3)nc3c2c(=O)[nH]c(=O)n3C)n1`, for which the viability was 94% (inactive) in test [1]; 105% (inactive) in test [2]; 100% (inactive) in test [3]; 105% in test [4] (setting [7]); 100% in test [4] (setting [8]). Also, the differential viability (reversal) in test [4] (H69AR cells + 2 uM doxorubicin) is -4.86% (inactive). Moreover, the inhibition in test [5] is -1.49% (inactive); in test [6], -2.55% (inactive).

Regarding `O=C(CSc1nc2ccccc2[nH]1)c1ccc2c(c1)OCO2`, the viability was 79% (inactive) in test [1]; 99.8% (inactive) in test [2]; 107% (inactive) in test [3]; 83.8% in test [4] (setting [7]); 107% in test [4] (setting [8]). In test [4] (H69AR cells + 2 uM doxorubicin), the differential viability (reversal) was 22.7% (inactive). In addition, the values for the inhibition in test [5] and in test [6] were -0.68% (inactive) and -5.16% (inactive), respectively.

On to `O=C(Nc1ccon1)c1cc(-c2ccccc2)nc2ccccc12`, for which the viability was 91% (inactive) in test [1]; 104% (inactive) in test [2]; 96.2% (inactive) in test [3]; 99.4% in test [4] (setting [7]); 96.2% in test [4] (setting [8]). Further, the differential viability (reversal) in test [4] (H69AR cells + 2 uM doxorubicin) is -3.19% (inactive). Also, the inhibition in test [5] was -5.95% (inactive); in test [6], -3.27% (inactive).

For the molecule `CCOC(=O)c1ccc(NC(=O)N2CCN(Cc3cccc(F)c3)CC2)cc1`, the viability in test [1] was 91% (inactive); in test [2], 105% (inactive); in test [3], 84.4% (inactive); in test [4] (setting [7]), 93.6%; in test [4] (setting [8]), 84.4%. The differential viability (reversal) in test [4] (H69AR cells + 2 uM doxorubicin) was -9.16% (inactive). Moreover, the inhibition is -5.21% (inactive) in test [5] and 0.91% (inactive) in test [6].
